Test results as given in ChEMBL document CHEMBL4028911, “Discovery of a Small-Molecule Bromodomain-Containing Protein 4 (BRD4) Inhibitor That Induces AMP-Activated Protein Kinase-Modulated Autophagy-Associated Cell Death in Breast Cancer” (J Med Chem, 2017).
Activity calls are given as the source filed them. The calls are words filed in the database; no cut-off is given here.

Legend:
[1] = tested on: MCF7; experiment: Antiproliferative activity against human MCF7 cells after 24 hrs by MTT assay; format: functional, cell-based; conditions: MCF7, 24 h
[2] = molecular target: Bromodomain-containing protein 4 (Homo sapiens, UniProt O60885); experiment: Inhibition of His/thioredoxin-tagged human recombinant BRD4 bromodomain-1 (43 to 166 residues) expressed in Escherichia coli BL21 Star (DE3) pre-incubated for 30 mins followed by biotinylated histone peptide H4 addition measured after 30 mins by AlphaScreen assay
[3] = tested on: MDA-MB-231; experiment: Antiproliferative activity against human MDA-MB-231 cells after 24 hrs by MTT assay; format: functional, cell-based; conditions: MDA-MB-231, 24 h
[4] = tested on: MDA-MB-231; experiment: Induction of autophagy in human MDA-MB-231 cells assessed as downregulation of p62/SQSTM1 expression at […] by Western blot analysis; format: functional, cell-based
[5] = tested on: MCF7; experiment: Induction of autophagy in human MCF7 cells assessed as downregulation of p62/SQSTM1 expression at […] by Western blot analysis; format: functional, cell-based
[6] = tested on: MCF7; experiment: Induction of autophagy in GFP/mRFP treated human MCF7 cells assessed as induction of LC3 puncta at 150 uM by fluorescence microscopic analysis; format: functional, cell-based
How it was run: (§1)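 MCF-7 or MDA-MB-231 cells transfected with GFP/mRFP-LC3 plasmid, then treated with 150 µM for indicated times. GFP-LC3 puncta observed by fluorescence microscopy.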

[7] = tested on: MDA-MB-231; experiment: Induction of autophagy in GFP/mRFP treated human MDA-MB-231 cells assessed as induction of LC3 puncta at 150 uM by fluorescence microscopic analysis; format: functional, cell-based; how it was run: as §1

Row | SMILES | IC50 [1] [µM] | IC50 [2] [µM] | IC50 [3] [µM] | Activity [4] | Activity [5] | Activity [6] | Activity [7]
1 | O=c1[nH]c(-c2ccc(O)cc2)nc2sc3c(c12)CCCC3 | 22.8 | 7.32 | > 30 |  |  |  | 
2 | Cc1sc2c(c1C)C(c1ccc(Cl)cc1)=N[C@@H](CC(=O)OC(C)(C)C)c1nnc(C)n1-2 | 28.8 |  | 33 |  |  |  | 
3 | CCCc1cc2c(=O)[nH]c(-c3cccc(Br)c3)nc2s1 | > 30 | > 10 | > 30 |  |  |  | 
4 | O=c1[nH]c(-c2ccccc2)nc2sc3c(c12)CCC3 | > 30 | > 10 | > 30 |  |  |  | 
5 | O=c1[nH]c(-c2ccc(C(F)(F)F)cc2)nc2sc3c(c12)CCN(Cc1ccccc1)C3 | > 30 | > 10 | > 30 |  |  |  | 
6 | CC1CCc2c(sc3nc(-c4ccc(Br)cc4)[nH]c(=O)c23)C1 (configuration not stated) | > 30 | > 10 | > 30 |  |  |  | 
7 | O=c1[nH]c(-c2ccccc2)nc2sc3c(c12)CCN(Cc1ccccc1)C3 | > 30 | > 10 | > 30 |  |  |  | 
8 | CC1CCc2c(sc3nc(-c4cccc(O)c4)[nH]c(=O)c23)C1 (configuration not stated) | > 30 | > 10 | > 30 |  |  |  | 
9 | CCCc1cc2c(=O)[nH]c(-c3cccc(OC)c3)nc2s1 | > 30 | > 10 | > 30 |  |  |  | 
10 | O=c1[nH]c(-c2ccc(F)cc2F)nc2sc3c(c12)CCCC3 | > 30 | > 10 | > 30 |  |  |  | 
11 | COc1ccccc1-c1nc2sc3c(c2c(=O)[nH]1)CCN(C)C3 | 5.6 | 2.47 | 8.19 |  |  |  | 
12 | O=c1[nH]c(Cc2ccccc2)nc2sc3c(c12)CCC3 | > 30 | > 10 | > 30 |  |  |  | 
13 | O=c1[nH]c(-c2ccc(C(F)(F)F)cc2)nc2sc3c(c12)CCC3 | 8.39 | 1.53 | 14.7 |  |  |  | 
14 | CC1CCc2c(sc3nc(Cc4ccc(-c5ccccc5)cc4)[nH]c(=O)c23)C1 (configuration not stated) | > 30 | > 10 | > 30 |  |  |  | 
15 | CN1CCc2c(sc3nc(-c4ccc(O)cc4)[nH]c(=O)c23)C1 | 5.48 | 0.72 | 8.29 |  |  |  | 
16 | Cc1cc(-c2nc3sc4c(c3c(=O)[nH]2)CCN(Cc2ccccc2)C4)cc(C)c1O | > 30 | > 10 | > 30 |  |  |  | 
17 | CC1CCc2c(sc3nc(-c4cccc(Br)c4)[nH]c(=O)c23)C1 (configuration not stated) | 2.69 | 1.02 | 16.3 |  |  |  | 
18 | O=c1[nH]c(Cc2ccccc2)nc2sc3c(c12)CCCCC3 | 4.5 | 0.82 | 5.8 |  |  |  | 
19 | COc1cccc(-c2nc3sc4c(c3c(=O)[nH]2)CCCC4)c1 | > 30 | > 10 | > 30 |  |  |  | 
20 | CN1CCc2c(sc3nc(Cc4ccc(-c5ccccc5)cc4)[nH]c(=O)c23)C1 | > 30 | > 10 | > 30 |  |  |  | 
21 | O=c1[nH]c(-c2ccc(O)cc2)nc2sc3c(c12)CCCCC3 | 1.56 | 0.56 | 3.29 |  |  |  | 
22 | O=c1[nH]c(-c2ccc(Br)cc2)nc2sc3c(c12)CCCC3 | > 30 | > 10 | > 30 |  |  |  | 
23 | COc1cccc(-c2nc3sc4c(c3c(=O)[nH]2)CCN(Cc2ccccc2)C4)c1 | > 30 | > 10 | > 30 |  |  |  | 
24 | CC1CCc2c(sc3nc(-c4cc(F)c(F)c(F)c4)[nH]c(=O)c23)C1 (configuration not stated) | > 30 | > 10 | > 30 |  |  |  | 
25 | O=c1[nH]c(-c2cccc(Br)c2)nc2sc3c(c12)CCCCC3 | 18.5 | 5.73 | > 30 |  |  |  | 

Row | SMILES | IC50 [1] [µM] | IC50 [2] [µM] | IC50 [3] [µM] | Activity [4] | Activity [5] | Activity [6] | Activity [7]
26 | O=c1[nH]c(Cc2ccc(-c3ccccc3)cc2)nc2sc3c(c12)CCCCC3 | > 30 | > 10 | > 30 |  |  |  | 
27 | CC1CCc2c(sc3nc(-c4ccc(C(F)(F)F)cc4)[nH]c(=O)c23)C1 (configuration not stated) | > 30 | > 10 | > 30 |  |  |  | 
28 | Cc1cc(-c2nc3sc4c(c3c(=O)[nH]2)CCC4)cc(C)c1O | 18.5 | 6.38 | 23.1 |  |  |  | 
29 | CN1CCc2c(sc3nc(-c4ccc(C(F)(F)F)cc4)[nH]c(=O)c23)C1 | > 30 | > 10 | 22.2 |  |  |  | 
30 | O=c1[nH]c(-c2ccc(Br)cc2)nc2sc3c(c12)CCC3 | 21.3 | 8.94 | > 30 |  |  |  | 
31 | Oc1nc(-c2ccccc2)nc2sc3c(c12)CCCC3 | > 30 | > 10 | > 30 |  |  |  | 
32 | CCCc1cc2c(=O)[nH]c(-c3ccc(O)cc3)nc2s1 | > 30 | 8.59 | 28.4 |  |  |  | 
33 | CCCc1cc2c(=O)[nH]c(Cc3ccc(-c4ccccc4)cc3)nc2s1 | > 30 | > 10 | > 30 |  |  |  | 
34 | CC1CCc2c(sc3nc(-c4ccc(O)cc4)[nH]c(=O)c23)C1 (configuration not stated) | 12.2 | 4.31 | 22.9 |  |  |  | 
35 | O=c1[nH]c(-c2ccc(O)cc2)nc2sc3c(c12)CCN(Cc1ccccc1)C3 | 17 | 6.37 | > 30 |  |  |  | 
36 | CN1CCc2c(sc3nc(-c4cccc(Br)c4)[nH]c(=O)c23)C1 | 2.17 | 1.04 | 8.31 |  |  |  | 
37 | O=c1[nH]c(-c2cccc(Br)c2)nc2sc3c(c12)CCC3 | > 30 | > 10 | > 30 |  |  |  | 
38 | O=c1[nH]c(-c2cccc(O)c2)nc2sc3c(c12)CCCCC3 | 13.2 | 3.98 | 17.4 |  |  |  | 
39 | Cc1cc(-c2nc3sc4c(c3c(=O)[nH]2)CCCCC4)cc(C)c1O | 2.81 | 0.49 | 8.31 |  |  |  | 
40 | Cc1cc(-c2nc3sc4c(c3c(=O)[nH]2)CCC(C)C4)cc(C)c1O (configuration not stated) | 5.59 | 3.24 | 9.42 |  |  |  | 
41 | CC1CCc2c(sc3nc(-c4ccccc4)[nH]c(=O)c23)C1 (configuration not stated) | > 30 | > 10 | > 30 |  |  |  | 
42 | COc1cc(OC)c2c(=O)[nH]c(-c3cc(C)c(OCCO)c(C)c3)nc2c1 [APABETALONE] | 140 |  | 155 | Active | Active | Active | Active
43 | O=c1[nH]c(-c2ccc(C(F)(F)F)cc2)nc2sc3c(c12)CCCC3 | 28.1 | > 10 | > 30 |  |  |  | 
44 | COc1cccc(-c2nc(=O)c3c4c(sc3[nH]2)CC(C)CC4)c1 (configuration not stated) | > 30 | > 10 | > 30 |  |  |  | 
45 | Cc1cc(-c2nc3sc4c(c3c(=O)[nH]2)CCCC4)cc(C)c1O | 24.9 | 6.93 | 27.8 |  |  |  | 
46 | COc1ccccc1-c1nc2sc3c(c2c(=O)[nH]1)CCC3 | 2.22 | 0.78 | 5.34 |  |  |  | 
47 | CC1CCc2c(sc3nc(Cc4ccccc4)[nH]c(=O)c23)C1 (configuration not stated) | > 30 | > 10 | > 30 |  |  |  | 
48 | O=c1[nH]c(-c2ccc(Br)cc2)nc2sc3c(c12)CCCCC3 | > 30 | > 10 | > 30 |  |  |  | 
49 | CN1CCc2c(sc3nc(-c4cccc(O)c4)[nH]c(=O)c23)C1 | > 30 | > 10 | > 30 |  |  |  | 
50 | O=c1[nH]c(-c2ccc(C(F)(F)F)cc2)nc2sc3c(c12)CCCCC3 | > 30 | > 10 | > 30 |  |  |  | 
